# This sample holds only a part of the variants without activity.
# B1: tRNA (parent)
# chain: GUUCCGUUGGCGUAAUGGUAACGCGUCUCCCUCCUAAGGAGAAGACUGCGGGUUCGAGUCCCGUACGGAACG
# Variants of: B1
# Assay: yeast fitness relative to wild type (ratio to wild type); higher = fitter; tRNA-Arg(CCU), competitive growth, 37 C, YPD
# How it was run: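 Start and end populations of a pooled competition were compared by 100-nucleotide paired-end sequencing of gene amplicons. The Saccharomyces cerevisiae strains carried tRNA-Arg(CCU) gene variants at the native genomic locus, synthesised with a 3% per-site mutation rate at 69 sites, and competed in YPD at 37°C for 24 hours in six parallel replicates. Darwinian fitness relative to wild type was based on the change in genotype frequencies. Genotypes required ≥ 100 starting reads, and estimates < 0.5 were set to 0.5.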
row,Variant,yeast fitness
1,G41A G56C G63A U64C G67C,≤ 0.5
2,A40U G41A,0.71
3,A40G C49G U53C A57C A69U,≤ 0.5
4,A40U C61A,0.76
5,G41A G44C,0.671
6,A40G G52A A65U,≤ 0.5
7,A40U A43U,1.11
8,A40U A43C,1
9,A40U A43G,0.788
10,A40G U54C,0.955
11,A40G U54A,0.551
12,G41A A65G A70G,0.63
13,G41A C61G C66U,≤ 0.5
14,A40G C46G C60U,≤ 0.5
15,A40G C55A,0.626
16,A40G C55G,0.621
17,A42C A43G C55G G68C,≤ 0.5
18,A42C G44A U53A,≤ 0.5
19,A42C A45C,0.854
20,G41A A45U G56C,0.546
21,A42G A43G A45U,0.722
22,A40G G58A,0.857
23,A40G G58C,1.05
24,A42C A43C A69U,0.819

row,Variant,yeast fitness
1,A40U G51A,0.777
2,A40G U53C,0.827
3,G41C C66U,0.83
4,A40G U59C C60A U64A,≤ 0.5
5,A42C C62G A65C,0.544
6,A42C C49G,0.759
7,A42C C49A,0.62
8,G41C A43U,0.957
9,G41C A43G,0.898
10,A42G A43U U47G C61G G67A,≤ 0.5
11,G41U G51C,0.565
12,G41C U47A,0.654
13,G41C U47C,0.937
14,A40U A43C A69U,0.851
15,A42G A45G C46U,0.726
16,G41A U47A G48C,0.6
17,G41A G63A A70C,0.753
18,G41A U47C U53A,≤ 0.5
19,A42G A70C,0.853
20,A42G A69G,0.749
21,A42G A69U,0.959
22,A40G C55U A65C,0.525
23,A42G A43C A70U,0.745
24,G41U C66U,0.845

row,Variant,yeast fitness
1,A40G C66A,0.694
2,A40G U47A C66G,0.705
3,A42C C46G G67C,0.612
4,A40U A69U A70C,0.725
5,A40U G48A,0.826
6,G41C C62A G68C,≤ 0.5
7,G41C C62U,0.802
8,A40U A42C C55U,≤ 0.5
9,A40U A43U A70U,0.664
10,G41C G48A C66A,0.583
11,G41C A65G,0.905
12,G41C A65U,0.858
13,G41A U47C C61G C62U,≤ 0.5
14,G41C C60G G68A,≤ 0.5
15,A42C U64C A70U,1.12
16,A42C C46U,0.969
17,G41A C61G,0.685
18,A42C A70G,0.87
19,A42C A70C,1.02
20,A42C C55U C66U,0.504
21,G41A A57C C62A,≤ 0.5
22,A40G C62U A69C,0.725
23,G41A G67A,0.663
24,A42C A43G G63A,0.599

row,Variant,yeast fitness
1,G41A A45U,1.01
2,G41C A45U,0.778
3,G41C A45G,0.778
4,G41C A42U U64C,0.82
5,A40U C49G,0.811
6,A40U C49U,0.856
7,A40U C49A,0.638
8,G41A G51A A70C,0.542
9,G41A A43U G63A,≤ 0.5
10,G41A A43C C66U,0.517
11,A40U G58A,0.92
12,A40G U53C C61A C62G,≤ 0.5
13,A40U A43C U53C G68A,≤ 0.5
14,G41A A57G,0.828
15,G41A A57U,0.759
16,A40G G51C,0.664
17,A42C A65U C66U,0.558
18,A42C A43C,1.02
19,A42C A43G,0.885
20,A42C A43U,0.779
21,G41A A69U,0.914
22,G41A A69C,0.801
23,A40U A69U,1.04
24,A40U A69C,0.851

row,Variant,yeast fitness
1,G41A G68C,0.775
2,G41C U59A C61A C66U G68C,≤ 0.5
3,A40U A43C G68A,0.605
4,G41A U47C C62U,≤ 0.5
5,G41A C55A U59A,0.613
6,G41A C49A G50C G68C,≤ 0.5
7,A40G C60G G63C,≤ 0.5
8,G41C C60U G67A,≤ 0.5
9,A40U G48C G63A,0.602
10,G41A C55U,0.885
11,G41A C55G,0.605
12,A40U A65C,0.652
13,A40U A65U,0.868
14,A40G G58A A70U,0.61
15,A40G G58A A70C,0.593
16,G41C C55U G67C,≤ 0.5
17,G41C G51A,0.844
18,G41A U59A A65C G67U,≤ 0.5
19,G41A C60G A65G,0.62
20,G41C G63C,0.727
21,G41C G63A,0.852
22,A40G G50A U54A,0.552
23,A40U G48C C49U,0.586
24,A40U A45U A57U,0.611

row,Variant,yeast fitness
1,A40U A57G U64G,≤ 0.5
2,A42C C62A C66G,≤ 0.5
3,A40U U59C,0.913
4,A40U U59G,0.815
5,G41A A70G,0.924
6,G41C C46A,0.982
7,A40G G44A,0.717
8,A40U A45U G48A C55U C66U,≤ 0.5
9,G41A C49U C60G A65G,0.635
10,A42C C62G,0.704
11,A40G C61U U64G A69U,≤ 0.5
12,G41A U47G,0.655
13,A40G G63A,0.819
14,G41A A42C G50C,0.622
15,A40G C46A G68C,0.633
16,A40G G52A U54G C61U,≤ 0.5
17,A42C C66G,0.684
18,A42C C66A,0.688
19,A42C A45C G52C A69U,≤ 0.5
20,G41A U64C A65C,≤ 0.5
21,A42C C46G G52A,≤ 0.5
22,A40G G50C A57C G58C,0.636
23,G41A U53C,0.626
24,A42C G50C C66U,0.534

row,Variant,yeast fitness
1,A42C C60G,0.608
2,A42C C60A,0.672
3,A40U A45U G63A,0.689
4,A40G G51C U59A C61A A69U,≤ 0.5
5,G41A C46A U47C,1.06
6,A42C G51A A65U G68A,≤ 0.5
7,A40U A45U U53C,0.684
8,G41U A69U,0.845
9,A40U G56A,0.843
10,A40G G50A C61G,0.584
11,A42G A45U G50C,≤ 0.5
12,A42C G48C,0.763
13,A42C G48A,1.07
14,A42C G51C,0.553
15,A40U U47C C66A,0.611
16,A42C C49A G67C,≤ 0.5
17,A40G G48A C66U,0.769
18,A42G A43C A69G,0.835
19,A42C C46G A65U G67C,≤ 0.5
20,G41C C55G C66G,≤ 0.5
21,G41A C60G A65G G68A,≤ 0.5
22,G41C G50A,0.703
23,G41C G50C,0.695
